TRAIL sens C8 – viability loss with TRAIL in NB7+C8 cells, primary screen, TRAIL sensitizer project, cell-based, ATPlite luminescence | inhibition (viability loss, TRAIL sensitization), % at 10 µM | hit rate 1% among 360,000;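 active means compounds causing at least 50% loss of cell viability in the single-dose screen, relative to plate controls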
PPC-1+TRAIL kill – compounds killing PPC-1 cancer cells with TRAIL present, primary screen, TRAIL potentiator project, ATPLite luminescence, uHTS. PPC-1 cells + TRAIL, ATPLite viability luminescence. cell killing (% activity), % at 4 µM or 5 µM. hit rate 0.41% among 220,000. AID 1443, 2008;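 active means cell killing above 50% in the first pass at 4 µM, then a duplicate retest at 5 µM averaging 50% or more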;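 further: plate controls were cells with TRAIL plus DMSO for no effect and medium-only wells lacking cells for full effect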
FLuc act counter – FLuc activators, initial screening, artefact control for FLuc-dependent activation tests, biochemical, ATPlite luminescence | 200,000 tested, under 10 active | activation factor at 10 µM | ATPlite luciferase biochemical, 10 min; 0 = ATP-free wells, 1 = DMSO control | Luciferin 4-monooxygenase (Photinus pyralis), P08659;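 active means luciferase activation factor, scaled between plate controls, of at least 2 with compound at 10 µM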
Target sequence (P08659 whole entry, looked up): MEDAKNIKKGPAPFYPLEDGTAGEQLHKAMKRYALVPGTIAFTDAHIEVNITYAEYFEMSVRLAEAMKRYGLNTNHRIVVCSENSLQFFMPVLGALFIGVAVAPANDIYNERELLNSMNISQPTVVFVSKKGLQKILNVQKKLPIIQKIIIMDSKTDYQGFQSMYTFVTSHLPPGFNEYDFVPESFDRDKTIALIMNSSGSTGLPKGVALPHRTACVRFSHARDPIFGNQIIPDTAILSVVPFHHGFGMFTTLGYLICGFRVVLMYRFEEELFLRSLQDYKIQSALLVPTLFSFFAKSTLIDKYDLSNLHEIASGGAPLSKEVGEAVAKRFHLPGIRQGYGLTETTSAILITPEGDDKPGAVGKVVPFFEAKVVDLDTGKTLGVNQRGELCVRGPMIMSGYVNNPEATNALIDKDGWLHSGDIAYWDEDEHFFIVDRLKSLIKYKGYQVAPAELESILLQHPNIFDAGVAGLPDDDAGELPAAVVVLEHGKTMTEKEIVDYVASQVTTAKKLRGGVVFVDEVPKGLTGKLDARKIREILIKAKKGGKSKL
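test system = cell-free luciferase reagent | medium = PBS as buffer for the ATP substrate | dosing = test compounds dosed from 2 mM stocks in 100% DMSO | incubation = 10 min at ambient temperature | detection = luminescence measurement of luciferase light output | benchmarks = low control with PBS replacing ATP, high control enzyme plus ATP without compound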
FLuc inhib CS – firefly luciferase enzyme inhibitors, primary screen, artefact control for luciferase-based inhibitor screens, biochemical, luminescence, ATPLite; Luciferin 4-monooxygenase (Photinus pyralis), P08659; 10 min; inhibition, % at 10 µM; hit rate 1.5% among 200,000;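 active means inhibition above about 50% when tested at 10 µM, limit read from the data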
Active calls of the source: *; . = not tested or not shown. A selection: hits, their analogues and other compounds. The true share with any hit is near 1.5%.

SMILES	TRAIL sens C8	PPC-1+TRAIL kill	FLuc act counter	FLuc inhib CS
COc1ccc(-c2noc(-c3ccc4c(c3)OCO4)n2)cc1	45.4*	29.1	0.5	48.2
CCC(=O)c1ccc(OCC(=O)NNC(=O)c2cc(C)oc2C)cc1	8.3	.	.	.
CCN(CC)S(=O)(=O)c1ccc(C)c(NC(=O)COC(=O)CNC(=O)c2ccc(C(C)(C)C)cc2)c1	-3.5	18.0	0.2	81.4*
CCN(CC)S(=O)(=O)c1cccc(NC(=O)COC(=O)CNC(=O)c2cccc(F)c2)c1	11.2	-24.2	.	.
CSc1nc(-c2ccco2)nn1C(=O)c1cccs1	7.0	10.2	1	-2.5
Cc1ccc(-c2nc3sc(C(N)=O)c(N)c3c3c2CCCC3)cc1	14.9	54.6*	1	-2.7
CCCc1ccc(-c2cc(C(=O)Nc3ccc([N+](=O)[O-])cn3)c3ccccc3n2)cc1	51.1*	18.5	0.4	58.1*
Cc1ccc(NC(=O)CCNC(=O)c2ccccc2Cl)cc1S(=O)(=O)N(C)C	-5.3	7.0	1	-1.6
Cc1ccc(-c2cc(C(=O)n3cnc4ccccc43)c3ccccc3n2)cc1C	66.7*	47.9	0.3	68.8*
CCOC(=O)CCNC(=O)CCNC(=O)C(c1ccccc1)c1ccccc1	-8.9	9.2	.	.
COCCN(Cc1nc2ccccc2c(=O)[nH]1)C(=O)c1cccc(S(=O)(=O)N2CCCC2)c1	-10.9	.	.	.
O=C(CCl)N1CCN(S(=O)(=O)c2ccc3c(c2)CCC3)CC1	91.1*	.	.	.
Fc1ccc(-c2nnc(SCc3ncc(-c4ccccc4)o3)n2CC2CCCO2)cc1 (centres undefined)	-3.6	6.7	1.1	-7.5
COc1ccc(C=Cc2ccc3ccccc3n2)c(OC)c1	70.0*	.	.	.
Cc1cc(C(=O)COC(=O)c2cccc(S(=O)(=O)N(C)C)c2)c(C)n1CC1CCCO1 (centres undefined)	62.2*	.	.	.
Cc1cc(-c2ccc(F)cc2)n2ncc(-c3ccccc3)c2n1	64.3*	.	.	.
O=C(CSc1nnc2ccccn12)c1ccc(OC(F)F)cc1OC(F)F	2.8	3.9	1.1	-6.7
C#CC[N+](C)(C)CCCCCCCC	-0.1	-21.9	1	-3.0
CC(C)NC(=O)NC(=O)CSc1ccc(S(=O)(=O)N2CCOCC2)cn1	-3.3	.	.	.
CCc1ccc(NC(=O)Nc2cccc(OC)c2)cc1	27.8	25.8	0.5	51.8*
CNS(=O)(=O)c1cc(N(C)S(=O)(=O)c2ccc(C)cc2)c(C)cc1C	-5.2	11.5	1.1	-10.0
N/C(=N\OC(=O)CCC1CCCC1)c1ccc(Br)cc1	0.3	.	.	.
O=C1C(=O)c2cccnc2-c2ncccc21	96.0*	.	.	.
CS(=O)(=O)c1ncc(Cl)c(C(=O)Nc2ccc(OC(F)F)cc2)n1	72.4*	.	.	.
COc1ccc(Cl)cc1-c1nc(SCC(=O)NC2CCS(=O)(=O)C2)n[nH]1 (centres undefined)	-15.6	.	.	.
SMILES	TRAIL sens C8	PPC-1+TRAIL kill	FLuc act counter	FLuc inhib CS
CSCCC(NC(=O)c1ccc(Cl)c([N+](=O)[O-])c1)C(=O)N1CCN(C/C=C/c2ccccc2)CC1 (centres undefined)	64.8*	.	.	.
COCCn1c(C)cc(C2=NNC(=Nc3ccccc3)SC2)c1C	37.4	22.2	0.1	88.0*
Brc1ccc2nc(-c3c[nH]c4ccccc34)cn2c1	37.1	11.9	0.4	58.2*
Cn1c(/C=N/Nc2nc3ccccc3[nH]2)nc2ccccc21	37.6	48.5	0.2	82.8*
Cc1noc(C)c1C(=O)Nc1ccc(N(C)C)cc1	5.4	.	.	.
CCOC(=O)CNC(=O)CSc1nnc(SCC(=O)NCC(=O)OCC)s1	7.2	26.7	1	2.3
CCOc1ccccc1NC(=O)Cn1nnc(-c2ccc(OCC)c(OCC)c2)n1	-41.6	3.8	1	-4.6
COc1ccc2nc(NC(=S)NC(=O)c3ccco3)sc2c1	72.2*	7.7	0.2	75.5*
Cc1cc(C(=O)O)ccc1-n1c(C)cc(/C=C(/C#N)C(=O)Nc2ccccc2)c1C	-9.4	8.7	1	0.1
O=C(CSc1nc2ccccc2c(=O)[nH]1)Nc1ccc([N+](=O)[O-])cc1	60.9*	.	.	.
Cc1cc(C(=O)N/N=C2\CC(=O)c3ccccc32)c(C)n1-c1ccccc1	53.6*	18.0	0.4	60.1*

Compound activity (PubChem)
